According to the EternaBench riboswitch data:

Test system: MS2 coat protein
Assay: apparent Kd, MS2 coat protein; higher = weaker binding; RNA-MaP array; FMN 200 µM where present
Summary of the method: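 In 100 mM Tris-HCl pH 7.5, 80 mM KCl, 4 mM MgCl2, BSA, DTT, yeast tRNA and Tween-20, SNAP-549-labelled MS2 coat protein was titrated from 0.7 or 1.5 nM, doubling to 3 µM, over designs transcribed by stalled E. coli RNA polymerase on Illumina sequencing-chip clusters. This was done first without ligand, then with ligand held constant. After green signal was normalised to red-channel RNA signal and control-cluster median Fmax, the apparent Kd was taken as the median of filtered per-cluster binding-curve fits.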

[1] = designed as: ON switch for flavin mononucleotide, no ligand
[2] = ligand present: flavin mononucleotide, designed as: ON switch for flavin mononucleotide
[3] = designed as: OFF switch for flavin mononucleotide, no ligand
[4] = ligand present: flavin mononucleotide, designed as: OFF switch for flavin mononucleotide

| Sequence | apparent Kd [1] [nM] | apparent Kd [2] [nM] | apparent Kd [3] [nM] | apparent Kd [4] [nM] |
| --- | --- | --- | --- | --- |
| UCAUACAUUCGAGGAUAUCGGUGAUUAAUUUUACGAGAAGGCGAUAUAAGAUUUAAUUUUUAAGACAUGAGGAUCACCCAUGUA | 30.7 | 29.6 | – | – |
| AACGGGUGGGUAGGAUAUGGCUAUGUCUCAUUGCUAGAAGGACCAGCUACUACAUGAGGAUCACCCAUGUCGUAGUGCACCCAG | 20.5 | 6.04 | – | – |
| AGCUAGUGAGGAUAUACGAACAUGUCAAAAGACGUGAAAUAACAUGAGGAUCACCCAUGUAGAAGGCACUAGCA | – | – | 19.2 | 16.7 |
| CAGUGCAAUGUAGGAUAUGCUCAGGAAUACUGAGCAGAAGGACAUGAGGAUCACCCAUGUCAAAUGAAAGAUAAUAAAGCACUG | – | – | 14.6 | 18.9 |
| AUGGGCUAGGAGAAGGGCUAGAGUGUGAUAUAUUUGCCCGCGAGCACAUGAGGAUCACCCAUGUAGCAGGAUAUCCAAGCCGGU | – | – | 7.43 | 18 |
| UGGGUUACAGGAUAUACAUGAGGAUCACCCAUGUCAUGUUUCGUGGCGGAUAGCUCGAGUAGAAGGGUGCAUCC | – | – | 50 | 60.4 |
| ACGCCAAUCGAGAAGGGCCCAUGUGCUACGUCGGCAGGAUAUCGACAUGAGGAUCACCCAUGUUGGCGAUCCUUUUUGGCUAAC | – | – | 147 | 212 |
| CGAAGCCCGUAGAAGGGUGACAUGAGGAUCACCCAUGUGCGAGCGGAGGGAGUCAGCGGCUCGCCACAGGAUAUACGGAGCUCG | 151 | 67.9 | – | – |
| AUGCUAUAUGUAGGAUAUUCAAAGAAAGAGAAUGAAGAAGGACAUGAGGAUCACCCAUGUAAAAUGUAGAUAGAUAUCAUACAU | – | – | 18 | 14 |
| AGAACAUGAGGAUCACCCAUGUGAAGGUCGGUGUAUAAGGGUGAGGAUAUGCUUAAAAUAAGGAAGCAGAAGGUGCUUGGUGCA | 155 | 145 | – | – |
| ACUAAACGAGGAUAUACUGACAGGCCUCAAACAUACAUCAAACAUGAGGAUCACCCAUGUAGAAGGCGUAAACU | – | – | 34.5 | 25.1 |
| AAACUCAGAGGAUAUACAUAACACAGACUCUUCAUGCGUUCACAUGAGGAUCACCCAUGUAGAAGGCUGACAAC | – | – | 23.2 | 85.1 |
| UUGGACAGCUAGAACUGUUAAGUACAUGAGGAUCACCCAUGUCAGGAUAUCCUUCCGCAAUGCGAGGAGAAGGGACAGGGUCCC | – | – | 53.7 | 124 |
| CAUUAAUUCAUUAUAGUUAUUAUACAGGAUAUGUUACAUGAGGAUCACCCAUGUAUUCAUGGUAAACAGAAGGGUAAUACUCGU | – | – | 49.3 | 45.9 |
| UACAUGAGGAUCACCCAUGUUUUGUCGUGUAUGGUAUUUAUCUAGGAUAUCGUGUUAUUUAACCACGAGAAGGAGAGUAUCAAU | – | – | 27.5 | 26.7 |
| UGAAUCAAUACAGGAUAUGGUGACGCACAUGAGGAUCACCCAUGUCCGCAGCGUGCUAAGCACGCCCAGAAGGGUAUUGAUCUG | 1010 | 81 | – | – |
| CCAGCGUGUGUGAGGAUAUGCUGGUCCUUGGAUCAGCAGAAGGCACAUGAGGAUCACCCAUGUGAGUACGUUGG | – | – | 16.9 | 59.4 |
| ACCUUACAUGAGGAUCACCCAUGUUAGGAUAUCUCGCUUGCGCAAUCACAACGCAAGCAGAGAAGGGACGCGGG | – | – | 29.1 | 33.4 |
| GGGUACAUCGGAGGAUAUCAUGUAAAUACAUGAGGAUCACCCAUGUCGUACGAGAGUACGGAGAUUGAGAAGGCCGAUGUACCG | 24.9 | 15.3 | – | – |
| GUUUCACAUGAGGAUCACCCAUGUGAGGAUAUAGAUUUUUUAGUAAUAAUUGUUGGAUUUAGAAGGCGCGUGAU | – | – | 22 | 21.5 |
| GGUCCAUUAUGAGGAUAUGGCACCUUAUUGGUGCCAGAAGGCAUGUCUUCACAUGAGGAUCACCCAUGUUAAAUAAAUUGGACC | 16.3 | 17.7 | – | – |
| GGACAUUUACAGAAGGGCAAAUUUUAUAUUGAAUAUUUAGUUCUGAUUUGCAGGAUAUGUUUUACAUGAGGAUCACCCAUGUCC | 59.9 | 27.9 | – | – |
| ACAUGACAUGAGGAUCACCCAUGUCGAUAAAAGCAAGGAUAUGGGCCCGAGUCGUUCGGACCAGAAGGUGCGUCUC | 23.6 | 18 | – | – |
| UCAAGUAUGUAGGAUAUCGAUGUCCUCGGACAUCGAGAAGGACGUACAUGAGGAUCACCCAUGUAACUUGCAUG | – | – | 63.8 | 84.9 |
| UGUCGGAGCAGAGGAUAUUACAUGAGGAUCACCCAUGUAUGAACCAAUAGCUGGAAACAGCAAUGGAAGAAGGCUGCUCCGACA | – | – | 4.99 | 5.37 |
| CUUUUGUGAGGAUAUCAGUAGUAAUACAAUAGUAUUACUGCUGAGAAGGCACAUGAGGAUCACCCAUGUUCCUC | – | – | 59.9 | 284 |
| UAUAGGCUAGGAUAUACAACACUUGGUUCGAAUGUUUGGAGACAUGAGGAUCACCCAUGUAGAAGGAGCAUUUC | – | – | 64.8 | 190 |
| GUUUACCGAGGAUAUACAUGAGGAUCACCCAUGUUCCUAACAAACGUCGGUUCAGCGUGUAGAAGGCGGACCUA | – | – | 17.9 | 28.4 |

| Sequence | apparent Kd [1] [nM] | apparent Kd [2] [nM] | apparent Kd [3] [nM] | apparent Kd [4] [nM] |
| --- | --- | --- | --- | --- |
| UUUAUUUUUAGAGGAUAUAUUGUGUGUGAGAGAAUAGAAGGCUAAACAUGAGACACACACAUGAGGAUCACCCAUGUUAUGUUU | 62.6 | 52 | – | – |
| AUGCCCUGAGGAUAUCUCAUCCCGCACAUGAGGAUCACCCAUGUUCUUCUCCGGGUUCCGAGAGAAGGCAGGCCUA | – | – | 157 | 81.9 |
| CCAUAAAAGAUCCAAAAUUACAACAUGAGGAUCACCCAUGUGCAGGAUAUCGUGCCAGUGAUGUACGAGAAGGGCAGACACUGC | – | – | 356 | 400 |
| UGCGUACAAGCAGACAUGAGGAUCACCCAUGUAGUCUUAUGCGAGGAUAUCGGGAAGGAGGAUUCCGAGAAGGUGCGGUGAGCC | 25.4 | 21.9 | – | – |
| GUCAGCUCGUGAGGAUAUACAUCACUGCUUCGGCAGUGUAUUAACAUCACAUGAGGAUCACCCAUGUAGAAGGCACGAGCUGAU | – | – | 16 | 22.7 |
| GUCAGCUCGUGAGGAUAUACAACACUGCUUCGGCAGAGUAUUAAGAUCACAUGAGGAUCACCCAUGUAGAAGGCACGAGCUGAU | – | – | 10.3 | 117 |
| GGGUACAUGGGAGGAUAUCCUCAUGAGACAUGAGGAUCACCCAUGUAUUAUAAGCCGAAAGGCAAGGAGAAGGCCCAUGUACCG | 30.2 | 17 | – | – |
| AAGAAGUCAGGAUAUGCUGCUCGUCACUUGCGUGAUGAGUAGCAGAAGGGACAUGAGGAUCACCCAUGUGGAGA | – | – | 114 | 241 |
| CCACCCUGAGGAUAUCCACCCUCAUACAUGAGGAUCACCCAUGUUCAUGCCUGAGUUCCCGGAGAAGGCAGAUUCC | – | – | 109 | 87.2 |
| CGGUGCUGAGGAUAUACAUGAGGAUCACCCAUGUGUUCUAGCUAGCGUACUGGCAGAUGUAGAAGGCGGUACUG | – | – | 18.2 | 75.7 |
| GUACUGUAGUGAGGAUAUACGAGUUCGAUAGAACGGCGAUCCAAUUAUACAUGAGGAUCACCCAUGUAGAAGGCACUUCAGUAC | – | – | 8.88 | 50 |
| UGACUGAAGCAAGGAUAUUGUAAAGUUAUCGUACAAGAAGGUGCUGUUUAUGUCUCUUUACAUGAGGAUCACCCAUGUUUUUAU | 32.8 | 24.6 | – | – |
| GACAUGAGGAUCACCCAUGUCCAACCAGAAGGCCAGGAAUCGGACCCGAGUAUCGGGUUCGAGAUGGAGGAUAUGGGCGCCGAA | 75.1 | 33.7 | – | – |
| AGAUGGCGAGGAUAUACAUGAGGAUCACCCAUGUGAGAGAAUAAAGUGAGGAAGAAAAGUAGAAGGCGCUGUCA | – | – | 59.4 | 264 |
| AUGGUGGUAGGAUAUACAACUACUUGAUCGCGUUUCAUGGAACAUGAGGAUCACCCAUGUAGAAGGGCCCGAGG | – | – | 794 | 552 |
| AGUUGGCGAGGAUAUACAUGAGGAUCACCCAUGUGAAAUAGAAUAGUGAGGAAGAAAAGUAGAAGGCGCUGACA | – | – | 58.6 | 323 |
| GCAGCACAGUAUUACAUGAGGAUCACCCAUGUCGAUUGAGAUGAGGAUAUGCAUCGAAUGAAGUUGCAGAAGGCAUUGUGCUGC | 10.9 | 5.94 | – | – |
| AGGUACAACGGAGGAUAUAAUAGUCUAUAGACGUUAGAAGGCCGGGCCUUCACAUGAGGAUCACCCAUGUCUCUGGAGGCGCCU | 20.8 | 16.9 | – | – |
| CCUAUGUGAGGAUAUCACUGGUCUUCUUUUAUUUUUUACAGUGAGAAGGCACAUGAGGAUCACCCAUGUCGGUG | – | – | 107 | 36.4 |
| GUCAGCUCGUGAGGAUAUACAUGUGCUGGAGACAGCACUAUUAAAUUCACAUGAGGAUCACCCAUGUAGAAGGCACGAGCUGAU | – | – | 15.2 | 18.6 |
| UCAUACGGUGAGGAUAUCUCCGCUAAAGUGUGUAGAGAAGGCGCUACAUGAGGAUCACCCAUGUUUAUGGGCAG | – | – | 403 | 228 |
| CGUUAUGAUAGAGGAUAUGUAAUACAUGAGGAUCACCCAUGUUACAUGGGUAAUAUUAAUAAUUAACAGAAGGCUAUCCUUUCG | – | – | 484 | 149 |
| AGGAGAAAUGUAGGAUAUGGGCAUAUAUAUGGGCAAAGCGCAUAUAUAUGCCCAGAAGGACAUGAGGAUCACCCAUGUUUCCCU | – | – | 12.5 | 13.6 |
| GAACUAAAGCAUAGCUUUAGUCGUACAUGAGGAUCACCCAUGUAGGAUAUGGUAGGCAUAGCUUACUAGAAGGAUAGAGUGAUC | – | – | 294 | 82.4 |
| AGGAAGUAAGGAUAUGCUGCUCGUCACUUGCGUGAUGAGUAGCAGAAGGUACAUGAGGAUCACCCAUGUAAAGA | – | – | 23.7 | 20.6 |
| GAUUAUAAGUAAGGAUAUGUAUAUGAAACAUAUACAGAAGGUACAUGAGGAUCACCCAUGUUCUUGCAGCGCGAAUAUGUAAUC | – | – | 18.9 | 27.7 |
| UUCUUUGUUGUGAGGAUAUCGUAUUCUUUUUGUUACGAGAAGGCACAUGAGGAUCACCCAUGUUUCUUGAUGUU | – | – | 16.9 | 45.8 |
